Each block holds one compound with its values, some of them ahead of it.
What was measured:
[1] = target: Melanin-concentrating hormone receptor 1 (Homo sapiens, UniProt Q99705); assay: Displacement of Eu-labeled MCH from human MCH-R1 expressed in CHO by time-resolved fluorometric assay
Outline: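 Competitive binding on membranes from CHO cells expressing human MCH-R1, with Eu-labeled MCH as tracer and time-resolved fluorometric read-out. IC50 values are means of at least two measurements.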

[2] = Metabolic stability in human liver microsomes after 30 mins; assay type: ADME, Microsome; conditions: read-out: Stability
[3] = Metabolic stability in rat liver microsomes after 30 mins; assay type: ADME, Microsome; conditions: read-out: Stability
[4] = target: Voltage-gated inwardly rectifying potassium channel KCNH2 (Homo sapiens, UniProt Q12809); assay: Inhibition hERG by patch clamp method
Voltage-gated inwardly rectifying potassium channel KCNH2, sequence (Q12809 whole entry): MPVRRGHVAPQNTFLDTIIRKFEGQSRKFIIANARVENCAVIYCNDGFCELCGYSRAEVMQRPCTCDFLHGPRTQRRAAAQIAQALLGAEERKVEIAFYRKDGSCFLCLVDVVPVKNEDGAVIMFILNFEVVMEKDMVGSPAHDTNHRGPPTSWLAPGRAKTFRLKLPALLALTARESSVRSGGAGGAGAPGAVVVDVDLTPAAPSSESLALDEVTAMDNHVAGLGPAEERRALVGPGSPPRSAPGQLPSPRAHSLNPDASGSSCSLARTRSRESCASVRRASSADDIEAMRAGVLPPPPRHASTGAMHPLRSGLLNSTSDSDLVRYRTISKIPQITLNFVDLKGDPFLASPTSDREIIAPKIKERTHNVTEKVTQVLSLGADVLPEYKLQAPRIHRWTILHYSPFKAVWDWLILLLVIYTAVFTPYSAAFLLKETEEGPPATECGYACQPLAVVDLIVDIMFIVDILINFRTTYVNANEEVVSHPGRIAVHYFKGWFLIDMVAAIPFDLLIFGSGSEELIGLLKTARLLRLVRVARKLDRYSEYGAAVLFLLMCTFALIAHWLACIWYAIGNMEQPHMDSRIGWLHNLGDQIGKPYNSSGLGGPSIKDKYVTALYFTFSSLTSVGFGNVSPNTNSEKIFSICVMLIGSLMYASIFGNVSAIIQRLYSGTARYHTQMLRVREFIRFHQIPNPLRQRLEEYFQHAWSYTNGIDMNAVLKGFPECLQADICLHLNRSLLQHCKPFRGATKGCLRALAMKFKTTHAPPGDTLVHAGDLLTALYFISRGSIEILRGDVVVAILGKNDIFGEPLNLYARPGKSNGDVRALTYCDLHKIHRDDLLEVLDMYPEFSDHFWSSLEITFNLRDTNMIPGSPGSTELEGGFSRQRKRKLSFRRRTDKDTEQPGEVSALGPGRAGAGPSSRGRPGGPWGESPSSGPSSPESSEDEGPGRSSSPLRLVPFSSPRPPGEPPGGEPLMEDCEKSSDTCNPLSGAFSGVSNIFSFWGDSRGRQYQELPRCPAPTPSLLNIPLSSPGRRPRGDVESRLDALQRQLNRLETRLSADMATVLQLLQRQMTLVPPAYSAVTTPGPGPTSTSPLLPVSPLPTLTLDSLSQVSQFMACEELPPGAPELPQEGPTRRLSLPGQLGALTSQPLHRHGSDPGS

[5] = Plasma concentration in rat at 10 mg/kg, po at 3 hrs; assay type: ADME, organism-based; parameters: dose 10 mg/kg, route oral
Outline: (§1)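 SD rats were given 10 mg/kg orally, and concentrations were measured 3 h after dosing. Values are means of n = 3 rats.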

[6] = Oral bioavailability in rat at 10 mg/kg; assay type: ADME, organism-based; conditions: in vivo
Outline: (§2)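 Rats received 10 mg/kg by both intravenous and oral routes, n = 3.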

[7] = Drug level in rat brain at 10 mg/kg, po at 3 hrs; assay type: ADME, organism-based; parameters: dose 10 mg/kg, route oral; conditions: read-out: Drug uptake; outline: as §1
[8] = Clearance in rat at 10 mg/kg, iv; assay type: ADME, organism-based; parameters: dose 10 mg/kg, route intravenous; conditions: in vivo; outline: as §2
[9] = tested on: Rattus norvegicus; assay: Volume of distribution at steady state in rat at 10 mg/kg, iv and po; assay type: ADME, organism-based; parameters: dose 10 mg/kg, route oral; conditions: in vivo; outline: as §2
[10] = Half life in rat at 10 mg/kg, iv and po; assay type: ADME, organism-based; parameters: dose 10 mg/kg, route oral; conditions: in vivo; outline: as §2

Melanin-concentrating hormone receptor 1, sequence (Q99705 whole entry): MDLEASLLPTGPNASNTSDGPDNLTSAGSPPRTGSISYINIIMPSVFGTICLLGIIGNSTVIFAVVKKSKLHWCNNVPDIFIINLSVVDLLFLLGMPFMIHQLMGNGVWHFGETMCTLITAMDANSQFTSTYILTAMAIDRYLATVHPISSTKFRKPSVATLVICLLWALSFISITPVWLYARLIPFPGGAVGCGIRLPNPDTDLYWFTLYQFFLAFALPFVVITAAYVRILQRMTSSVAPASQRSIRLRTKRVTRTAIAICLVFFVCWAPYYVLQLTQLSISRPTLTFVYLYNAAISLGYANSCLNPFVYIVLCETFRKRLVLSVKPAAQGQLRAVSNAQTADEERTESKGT

IC50 [1]: 10000 nM
Compound: CC(=O)Nc1cccc(C2CCN(CCn3c(-c4ccccc4)nc4ccccc43)CC2)c1

remaining at 0.5 h [2]: 97% | remaining at 0.5 h [3]: 98% | concentration at 3 h [5]: 420 ng/mL | bioavailability [6]: 99% | concentration at 3 h [7]: 160 ng/g | clearance [8]: 28.3 mL/min/kg | Vdss [9]: 6 L/kg | half-life [10]: 4.3 h
Compound: CC(=O)Nc1cccc(C2CCN(CCCn3c(-c4ccc(Cl)cc4)nc4ccccc43)CC2)c1
IC50 [4]: 3 nM

IC50 [1]: 50 nM
Compound: CC(=O)Nc1cccc(C2CCN(CCCn3c(-c4ccccc4C(F)(F)F)nc4ccccc43)CC2)c1

IC50 [1]: 30 nM
Compound: CC(=O)Nc1cccc(C2CCN(CCCn3c(-c4cccc(C(F)(F)F)c4)nc4ccccc43)CC2)c1

IC50 [1]: 32 nM
Compound: CCc1ccc(-c2nc3ccccc3n2CCCN2CCC(c3cccc(NC(C)=O)c3)CC2)cc1

IC50 [1]: 60 nM
Compound: CC(=O)Nc1cccc(C2CCN(CCCn3c(-c4ccc(C(C)C)cc4)nc4ccccc43)CC2)c1

IC50 [1]: > 6000 nM
Compound: CC(=O)Nc1ccccc1C1CCN(CCCn2c(-c3ccc(Cl)cc3)nc3ccccc32)CC1

IC50 [1]: 5380 nM
Compound: CC(=O)Nc1ccc(C2CCN(CCCn3c(-c4ccc(Cl)cc4)nc4ccccc43)CC2)cc1

IC50 [1]: 300 nM
Compound: Cc1ccc(C(=O)Nc2cccc(C3CCN(CCCn4c(-c5ccc(Cl)cc5)nc5ccccc54)CC3)c2)cc1

— ChEMBL document CHEMBL1759894, “Synthesis and SAR investigations of novel 2-arylbenzimidazole derivatives as melanin-concentrating hormone receptor 1 (MCH-R1) antagonists” (Bioorg Med Chem Lett, 2011)
